Data from ChEMBL document CHEMBL1124808, “The synthesis and antiallergy activity of 1-(aryloxy)-4-(4-arylpiperazinyl)-2-butanol derivatives” (1990).

Experiments:
[1] = system: Rattus norvegicus; assay: Percent change in volume of foot edema of test compound to that of positive control was determined at a dose of 31.6 mg/kg in rat; -41/-61; type: functional
[2] = system: Rattus norvegicus; assay: Percent change in volume of foot edema of test compound to that of positive control was determined at a dose of 31.6 mg/kg in rat; -26/-74; type: functional
[3] = system: Rattus norvegicus; assay: Percent change in volume of foot edema of test compound to that of positive control was determined at a dose of 3.16 mg/kg in rat; -32/-78; type: functional
[4] = system: Rattus norvegicus; assay: Percent change in volume of foot edema of test compound to that of positive control was determined at a dose of 31.6 mg/kg in rat; -90/-83; type: functional
[5] = system: Rattus norvegicus; assay: Percent change in volume of foot edema of test compound to that of positive control was determined at a dose of 10 mg/kg in rat; -46/-83; type: functional
[6] = system: Rattus norvegicus; assay: Percent change in volume of foot edema of test compound to that of positive control was determined at a dose of 10 mg/kg in rat; -15/-73; type: functional
[7] = system: Rattus norvegicus; assay: Percent change in volume of foot edema of test compound to that of positive control was determined at a dose of 31.6 mg/kg in rat; -64/-73; type: functional
[8] = system: Rattus norvegicus; assay: Percent change in volume of foot edema of test compound to that of positive control was determined at a dose of 31.6 mg/kg in rat; -25/-93
[9] = system: Rattus norvegicus; assay: Percent change in volume of foot edema of test compound to that of positive control was determined at a dose of 10 mg/kg in rat; -39/-72; type: functional
[10] = system: Rattus norvegicus; assay: Percent change in volume of foot edema of test compound to that of positive control was determined at a dose of 31.6 mg/kg in rat; -57/-83; type: functional
[11] = system: Rattus norvegicus; assay: Percent change in volume of foot edema of test compound to that of positive control was determined at a dose of 10 mg/kg in rat; -41/-59; type: functional
[12] = system: Rattus norvegicus; assay: Percent change in volume of foot edema of test compound to that of positive control was determined at a dose of 31.6 mg/kg in rat; -77/-67; type: functional
[13] = system: Rattus norvegicus; assay: Percent change in volume of foot edema of test compound to that of positive control was determined at a dose of 31.6 mg/kg in rat; -42/-81; type: functional
[14] = system: Rattus norvegicus; assay: Percent change in volume of foot edema of test compound to that of positive control was determined at a dose of 10 mg/kg in rat; -73/-59; type: functional
[15] = system: Rattus norvegicus; assay: Percent change in volume of foot edema of test compound to that of positive control was determined at a dose of 31.6 mg/kg in rat; -87/-67; type: functional
[16] = system: Rattus norvegicus; assay: Percent change in volume of foot edema of test compound to that of positive control was determined at a dose of 3.16 mg/kg in rat; -8/-67; type: functional
[17] = species: Cavia porcellus; assay: Dose that protects 50% of guinea pig from collapse was determined in guinea pig anaphylaxis assay; type: functional; details: read-out: PD50
In short: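 Guinea pigs dosed by gavage (10 mL/kg) with compound in 0.5% Tween 80/water; reference theophylline 100 mg/kg po. At 1–24 h, exposed in chamber to aerosolized 1% (w/v) egg albumin at 10 L air/min for up to 5 min; protected if no collapse within 5 min. PD50 by Litchfield and Wilcoxon.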

[18] = system: Rattus norvegicus; assay: Percent change in volume of foot edema of test compound to that of positive control was determined at a dose of 31.6 mg/kg in rat; -60/-74; type: functional
[19] = system: Rattus norvegicus; assay: Oral Antiallergic activity in the passive foot anaphylaxis (PFA) assay of various amines at the dose of 3.16 mg/kg; -4/-78; type: functional
[20] = system: Rattus norvegicus; assay: Percent change in volume of foot edema of test compound to that of positive control was determined at a dose of 10 mg/kg in rat; -54/-72; type: functional
[21] = system: Rattus norvegicus; assay: Percent change in volume of foot edema of test compound to that of positive control was determined at a dose of 31.6 mg/kg in rat; -79/-81; type: functional
[22] = system: Rattus norvegicus; assay: Percent change in volume of foot edema of test compound to that of positive control was determined at a dose of 10 mg/kg in rat; -36/-88; type: functional
[23] = system: Rattus norvegicus; assay: Percent change in volume of foot edema of test compound to that of positive control was determined at a dose of 10 mg/kg in rat; -40/-81; type: functional
[24] = system: Rattus norvegicus; assay: Percent change in volume of foot edema of test compound to that of positive control was determined at a dose of 31.6 mg/kg in rat; -56/-65; type: functional
[25] = system: Rattus norvegicus; assay: Percent change in volume of foot edema of test compound to that of positive control was determined at a dose of 3.16 mg/kg in rat; -20/-78; type: functional
[26] = system: Rattus norvegicus; assay: Percent change in volume of foot edema of test compound to that of positive control was determined at a dose of 10 mg/kg in rat; -49/-81; type: functional
[27] = system: Rattus norvegicus; assay: Percent change in volume of foot edema of test compound to that of positive control was determined at a dose of 31.6 mg/kg in rat; -27/-65; type: functional
[28] = system: Rattus norvegicus; assay: Percent change in volume of foot edema of test compound to that of positive control was determined at a dose of 10 mg/kg in rat; -38/-88; type: functional
[29] = system: Rattus norvegicus; assay: Percent change in volume of foot edema of test compound to that of positive control was determined at a dose of 31.6 mg/kg in rat; -87/-83; type: functional
[30] = system: Rattus norvegicus; assay: Percent change in volume of foot edema of test compound to that of positive control was determined at a dose of 10 mg/kg in rat; -43/-77; type: functional
[31] = system: Rattus norvegicus; assay: Percent change in volume of foot edema of test compound to that of positive control was determined at a dose of 31.6 mg/kg in rat; -65/-78; type: functional

CN(CCC(O)COc1ccccc1)CCN(C)c1ccccc1.O=C(O)C(=O)O (configuration not stated)
PFA [1]: -41

COc1cc(N2CCN(CCC(O)COc3ccccc3)CC2)cc(OC)c1OC.O=C(O)C(=O)O (configuration not stated)
PFA [2]: -26

Cl.NC(=O)c1ccc(OCC(O)CCN2CCN(c3ccccc3)CC2)cc1 (configuration not stated)
PFA [3]: -32 | PFA [4]: -90 | PFA [5]: -46

Cl.Cl.N#Cc1ccc(OCC(O)CCN2CCN(c3ccccc3)CC2)cc1 (configuration not stated)
PFA [6]: -15 | PFA [7]: -64

CC(=O)c1ccc(OCC(O)CCN2CCN(c3ccccc3)CC2)cc1.Cl.Cl (configuration not stated)
PFA [8]: -25

CC(C)(C)c1ccc(OCC(O)CCN2CCN(c3ccccc3)CC2)cc1.Cl (configuration not stated)
PFA [9]: -39 | PFA [10]: -57

Cc1ccc(N2CCN(CCC(O)COc3ccc(F)cc3)CC2)cc1.Cl.Cl (configuration not stated)
PFA [11]: -41 | PFA [12]: -77

O=C(O)/C=C\C(=O)O.c1ccc(OCCCCN2CCN(c3ccccc3)CC2)cc1
PFA [13]: -42

Cl.OC(CCN1CCN(c2ccc(Cl)cc2)CC1)COc1ccc(F)cc1 (configuration not stated)
PFA [14]: -73 | PFA [15]: -87 | PFA [16]: -8 | ED50 [17]: 7.85 mg/kg

Cc1ccc(N2CCN(CCC(O)COc3ccc(Cl)cc3)CC2)cc1.Cl (configuration not stated)
PFA [18]: -60 | PFA [19]: -4 | PFA [20]: -54

Cc1cc(OCC(O)CCN2CCN(c3ccccn3)CC2)ccc1Cl.Cl.Cl (configuration not stated)
PFA [21]: -79 | PFA [22]: -36

COc1ccc(N2CCN(CCC(O)COc3ccc(Cl)cc3)CC2)cc1.Cl.Cl (configuration not stated)
PFA [21]: -79 | PFA [23]: -40

OC(CCN1CCN(c2ccccc2)CC1)COc1ccc(Br)cc1 (configuration not stated)
PFA [24]: -56 | PFA [25]: -20 | PFA [26]: -49

OC(CCN1CCN(c2ccccc2Cl)CC1)COc1ccccc1 (configuration not stated)
PFA [27]: -27

CC(=O)c1ccc(N2CCN(CCC(O)COc3ccc(F)cc3)CC2)cc1 (configuration not stated)
PFA [28]: -38 | PFA [29]: -87

OC(CCN1CCN(c2ccc(Cl)cc2)CC1)COc1ccccc1 (configuration not stated)
PFA [30]: -43 | PFA [31]: -65
